In the library only some 2.8% were active in any assay of this set; here they are far more common.
NPY Y1 blocker – NPY-Y1 receptor antagonists, primary screen, cell-based; HEK293-CNG Y1 cells, membrane potential fluorescence; NPY at EC95, then isoproterenol; inhibition, % at 3.6 µM; 200,000 tested, 1% active; AID 1040, 2008;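 active = inhibition above the campaign mean inhibition of all tested compounds plus 3 SD, cut at about 20% in these data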;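 also: 0% = DMSO wells given NPY plus isoproterenol and 100% = isoproterenol alone without NPY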
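Material: HEK293 Y1/CNG channel cell line; also added: NPY (25 nM), isoproterenol (1 µM), Ro 20-1724 (25 µM); doses: one concentration, 3.6 µM, in 0.4% DMSO; schedule: compound incubation 1 h at room temperature, readout 45 min post-stimulation; technique: membrane potential fluorescence; measure: fluorescence ratio normalized to % inhibition between controls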
PGE2 EP2 inh – human EP2 receptor antagonists, primary screen, TR-FRET cAMP, C6 glioma cells; Prostaglandin E2 receptor EP2 subtype (Homo sapiens), P43116; C6 glioma cells expressing human EP2; cells stimulated with saturating PGE2; inhibition, % at 25 µM; 260,000 tested, 0.52% active; AID 1422, 2008;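 active = percent inhibition above 40 after rounding to a whole number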;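 also: rat C6 glioma host cells with rolipram phosphodiesterase inhibitor present; the protocol text gives 20 µM as final concentration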
Target sequence (P43116 whole entry, looked up): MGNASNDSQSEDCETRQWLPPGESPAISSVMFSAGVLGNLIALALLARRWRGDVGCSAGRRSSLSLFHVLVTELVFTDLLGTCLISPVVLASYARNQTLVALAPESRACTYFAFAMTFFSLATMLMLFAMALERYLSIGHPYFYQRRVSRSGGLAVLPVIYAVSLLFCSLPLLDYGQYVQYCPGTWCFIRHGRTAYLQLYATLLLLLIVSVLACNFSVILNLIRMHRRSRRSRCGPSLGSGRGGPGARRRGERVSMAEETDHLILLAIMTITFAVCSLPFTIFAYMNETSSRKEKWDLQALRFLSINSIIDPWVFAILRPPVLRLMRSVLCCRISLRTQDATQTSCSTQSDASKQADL
NPY1 pot ag – NPY-Y1 receptor potentiators or agonists, primary screen, cell-based. NPY-Y1 expressing cells, potentiator/agonist activation. activation, % at 3.6 µM. 220,000 tested, 0.37% active; in the data active = activation above about 33%, passing the limit was not always enough;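 also: cells stimulated with NPY at EC10 then isoproterenol at EC100; 0% = low agonist plus stimulus and 100% = saturating agonist plus stimulus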
NPY-Y2 antag – NPY-Y2 receptor antagonists, primary screen, cell-based; 140,000 tested, 0.99% active; inhibition, % at 2.7 µM; Neuropeptide Y receptor type 2 (Homo sapiens), P49146; AID 793, 2007; NPY-Y2 expressing cells, antagonist mode; in the data active = inhibition above about 17%;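 also: 0% = vehicle with agonist challenge and 100% = reference antagonist with challenge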
Target sequence (P49146 whole entry, looked up): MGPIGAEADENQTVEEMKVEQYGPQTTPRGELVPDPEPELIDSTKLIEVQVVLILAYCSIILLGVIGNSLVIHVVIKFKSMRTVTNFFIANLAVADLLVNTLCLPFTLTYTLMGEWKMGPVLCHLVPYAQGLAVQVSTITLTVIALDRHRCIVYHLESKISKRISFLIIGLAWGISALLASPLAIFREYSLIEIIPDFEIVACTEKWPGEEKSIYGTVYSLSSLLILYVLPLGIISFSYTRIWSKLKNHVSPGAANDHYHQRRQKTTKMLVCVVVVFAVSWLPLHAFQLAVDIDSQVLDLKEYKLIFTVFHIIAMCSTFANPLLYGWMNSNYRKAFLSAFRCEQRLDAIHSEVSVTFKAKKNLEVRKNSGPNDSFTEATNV
EP2 mod – EP2 receptor modulators, cAMP readout, primary screen, cell-based, HTRF cAMP, PGE2 stimulation; Prostaglandin E2 receptor EP2 subtype (Homo sapiens), P43116; EP2-expressing cells, cAMP HTRF FRET, PGE2 co-stimulation; induction, % at 25 µM; 260,000 tested, 0.83% active;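 active = compounds whose cAMP rise, as percent of the full-agonist control response, exceeds 60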;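 also: rat C6 glioma line stably carrying human EP2 under a CMV promoter; the protocol text gives 20 µM as final concentration; 100% = response of wells given 1 µM PGE2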
NPY-Y2 PAM-ag – NPY-Y2 potentiators or agonists, primary screen, cell-based | activation, % at 3.6 µM | Neuropeptide Y receptor type 2 (Homo sapiens), P49146 | cells expressing NPY-Y2, potentiator/agonist read-out | 220,000 tested, 0.45% active; in the data active = activation above about 27%;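 also: cells stimulated with NPY near EC25 plus isoproterenol at EC100; 0% = vehicle plus submaximal agonist and 100% = vehicle plus saturating agonist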
NPY-Y1 antag ct – NPY-Y1 receptor antagonists, selectivity check, counter-screen for NPY-Y2 antagonist project, cell-based | cell-based NPY-Y1 antagonism counterscreen | shares compounds with NPY-Y2 antag | AID 1256, 2008 | inhibition, % at 3.6 µM | 710 tested, 19% active; in the data active = inhibition above about 20%;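 also: cells challenged with NPY then isoproterenol with cAMP sensed through a CNG channel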
NPY-Y2 ant conf – NPY-Y2 receptor antagonists, retest of hits, confirmation, HEK293-CNG cells, membrane potential fluorescence, triplicate; shares compounds with NPY-Y2 antag; HEK293 NPY-Y2 CNG channel; inhibition, % at 2.8 µM; 710 tested, 32% active; AID 1257, 2008;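 active = mean inhibition of triplicate wells above the hit cutoff set in the primary screen, cut at about 17% in these data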;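 also: 0% = DMSO with NPY challenge and 100% = BIIE0246 high control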
* hit, by the source's call; · = not tested or not shown.

SMILES | NPY Y1 blocker | PGE2 EP2 inh | NPY1 pot ag | NPY-Y2 antag | EP2 mod | NPY-Y2 PAM-ag | NPY-Y1 antag ct | NPY-Y2 ant conf
Cc1nc2ccccc2c(=O)n1NC(=O)/C=C/c1ccc(Br)cc1 | 18 | 12 | -17 | 18* | -18 | -9 | 16 | 11
OC(c1cc(C(F)(F)F)nc2c(C(F)(F)F)cccc12)C1CCCCN1 (stereo not drawn) | · | 16 | · | · | -22 | · | · | ·
Cc1cccc(-c2noc(-c3ccccc3C(=O)NCC3CCCO3)n2)c1 (stereo not drawn) | 12 | 11 | -5 | 1 | 2 | -14 | · | ·
Cc1ccc(SCc2[nH]nc3c2C(c2cccnc2)C(C#N)=C(N)O3)cc1 (stereo not drawn) | 6 | 27 | -13 | 18* | 3 | 7 | 93* | 81*
COc1ccc(CN2CCN(C(=O)c3ccccc3OC)CC2)cc1Br | · | 10 | · | · | -35 | · | · | ·
CCN(CC)S(=O)(=O)c1ccc(-c2nnc(SCC(=O)N3CCCCC3)n2CC)cc1 | · | 4 | · | · | -24 | · | · | ·
COc1ccccc1Oc1ccc2c(c1)C(=O)N(c1ccc(O)cc1)C2=O | 4 | 14 | 19 | 18* | 8 | 23 | 4 | 14
Cc1nc(C2CCC3C4CCC5=CC(=O)CC[C@]5(C)C4CC[C@]23C)cs1 (stereo partly drawn) | · | 4 | -39 | · | 21 | -4 | · | ·
CCC(C)C(NC(=O)c1ccccc1NC(=O)c1ccc(OC)cc1)C(=O)NCc1ccco1 (stereo not drawn) | 4 | 11 | 11 | 2 | 38 | 0 | · | ·
Nc1nonc1-c1nc2ccccc2n1Cc1ccc(F)cc1Cl | 16 | · | -61 | 25* | 52 | -27 | 45* | 51*
O=C(CN1CCCC1)N1CCCc2c1c(=O)oc1ccc(OCc3ccccc3)cc21 | 17 | 5 | -39 | 19* | · | -11 | 23* | 28*
COc1ccc(/C=N/NC(=O)CN(CCc2ccccc2)S(=O)(=O)c2ccc(NC(C)=O)cc2)cc1OC | -1 | 9 | -10 | 18* | -32 | -5 | 11 | 44*
COCCNc1c(C)c(C)nc2cc(-c3cccc(Cl)c3)nn12 | · | 3 | · | · | -18 | · | · | ·
O=C(CN(Cc1ccc2c(c1)OCO2)C(=O)CSc1nc2ccccc2o1)NC1CCCCC1 | 13 | 13 | -4 | 17* | -34 | -17 | 16 | 19*
O=S(=O)(Nc1cc(Cl)ccc1N1CCCCC1)c1cccs1 | 6 | 6 | 7 | 10 | 45 | 0 | · | ·
O=C(Nc1ccc(N2CCCC2)cc1)c1ccc(Br)o1 | -2 | 4 | 12 | 0 | -16 | 16 | · | ·
CN1CCC(Oc2ccccc2Sc2ccccc2)CC1 | 14 | 7 | -43 | 18* | -22 | 2 | 15 | 22*
C/C(Cn1nnc([N+](=O)[O-])n1)=N\NC(=O)c1ccc(O)cc1O | -1 | 6 | -3 | 25* | 15 | -1 | -2 | 0
CS(=O)(=O)N(CC(=O)N1CCN(Cc2ccc3c(c2)OCO3)CC1)Cc1ccc(Cl)cc1 | 15 | 17 | -15 | 23* | -27 | -7 | 9 | 4
O=C(COC(=O)c1cccc(Cl)c1)Nc1cc(Cl)ccc1Oc1ccccc1 | 14 | 8 | -10 | 19* | 19 | -1 | 14 | 12
O=c1c2ccccc2nc2c3ccccc3c(NCCN3CCOCC3)nn12 | 14 | 8 | -40 | 20* | -1 | -18 | 17 | 25*
O=C(COC(=O)/C=C/c1ccc(Cl)cc1)Nc1ccccc1 | 7 | 13 | 0 | · | -39 | -2 | · | ·
CCCNC(=S)N(CCO)Cc1cc2cc(C)cc(C)c2[nH]c1=O | · | 15 | · | · | -19 | · | · | ·
Cc1ccc(-n2nc(-c3ccccc3)cc2Nc2ccccc2N)cc1 | -3 | 3 | -38 | -4 | 9 | 11 | · | ·
O=C1c2ccccc2C(=O)N1CCc1csc(NNc2nc(CCN3C(=O)c4ccccc4C3=O)cs2)n1 | -6 | 2 | 7 | · | 1 | 14 | · | ·
SMILES | NPY Y1 blocker | PGE2 EP2 inh | NPY1 pot ag | NPY-Y2 antag | EP2 mod | NPY-Y2 PAM-ag | NPY-Y1 antag ct | NPY-Y2 ant conf
O=S(=O)(c1ccc(Oc2ccc3oc4ccccc4c3c2)nc1)N1CCCC1 | 7 | 6 | 3 | 4 | -17 | 2 | · | ·
Cc1nc2ccc([N+](=O)[O-])cc2nc1C | 0 | 15 | 6 | · | -10 | -5 | · | ·
Cn1cc(CC(=O)O)c2ccccc2c1=O | · | 10 | · | · | -45 | · | · | ·
CCN(CC)C(=O)CSc1nc(-c2ccc(C)cc2)nc2c1COC(C)(C)C2 | 7 | 8 | 2 | 20* | -1 | 6 | 5 | 4
CCN1CCN(c2ccc(S(=O)(=O)N3CCCCC3)cc2NC(=O)c2ccc(F)cc2)CC1 | 3 | 3 | 9 | 18* | 14 | -8 | 0 | 7
Cc1cccc(NC(=O)CSc2nc3ccccc3c3nc(CCc4c(C)n[nH]c4C)nn23)c1 | -2 | 7 | -14 | 1 | -1 | 4 | · | ·
NC(=O)c1c(NC(=O)c2ccccc2F)sc2c1CCCCC2 | · | 8 | · | · | -34 | · | · | ·
COc1ccc2c(c1)cc(C)c1nnc(SCc3ccccn3)n12 | · | 8 | · | · | -26 | · | · | ·
Cc1ccc(OCC(=O)NC(=S)Nc2cccc(NC(=O)c3ccccc3)c2)cc1 | 2 | 4 | 4 | 37* | -21 | -6 | 14 | 17
CCOC(=O)CSc1nc2c(sc3ccccc32)c(=O)n1CCCN1CCOCC1 | 14 | 5 | -20 | 19* | 48 | -5 | 21* | 15
O=C1c2ccccc2C(=O)N1c1cccc(-c2nc3ccccc3o2)c1 | 5 | 13 | 3 | -1 | 28 | -3 | · | ·
Cc1ccc(OCCNc2ccc(C(F)(F)F)cc2[N+](=O)[O-])cc1 | 0 | 6 | 19 | 21* | 22 | 1 | 20 | 17
CCOc1ccc(OCCSc2nnnn2C2CCCCC2)cc1 | 19 | · | -21 | 17* | -3 | -22 | 9 | 14
COc1ccc(C(=O)Nc2cccc(OC(=O)c3ccc(C)c(C)c3)c2)cc1 | 11 | · | -24 | 17* | 11 | -15 | 23* | 23*
C=CC(C)Sc1nc2c(c(=O)n(C)c(=O)n2C)n1Cc1ccccc1Cl (stereo not drawn) | 5 | 14 | -5 | 18* | 51 | 14 | -2 | 10
CCc1c(C)sc(NC(=O)C2CC(c3ccccc3Cl)=NO2)c1C#N (stereo not drawn) | · | 16 | · | · | -25 | · | · | ·

Source: PubChem BioAssay (several laboratories)
